# Results from ChEMBL document CHEMBL1156100, “Design and synthesis of a simplified inhibitor for XIAP-BIR3 domain” (Bioorg Med Chem Lett, 2009).
# The source made the active and inactive calls. No cut-off for these calls is given here.
# Biological target: T1, E3 ubiquitin-protein ligase XIAP (Homo sapiens, UniProt P98170)
# Assay: Inhibition of XIAP BIR3 domain at 10 to 100 uM by competitive fluorescence polarization binding assay relative to 1 uM BV6 control
# T1 sequence (P98170 whole entry, the tested form may be a part): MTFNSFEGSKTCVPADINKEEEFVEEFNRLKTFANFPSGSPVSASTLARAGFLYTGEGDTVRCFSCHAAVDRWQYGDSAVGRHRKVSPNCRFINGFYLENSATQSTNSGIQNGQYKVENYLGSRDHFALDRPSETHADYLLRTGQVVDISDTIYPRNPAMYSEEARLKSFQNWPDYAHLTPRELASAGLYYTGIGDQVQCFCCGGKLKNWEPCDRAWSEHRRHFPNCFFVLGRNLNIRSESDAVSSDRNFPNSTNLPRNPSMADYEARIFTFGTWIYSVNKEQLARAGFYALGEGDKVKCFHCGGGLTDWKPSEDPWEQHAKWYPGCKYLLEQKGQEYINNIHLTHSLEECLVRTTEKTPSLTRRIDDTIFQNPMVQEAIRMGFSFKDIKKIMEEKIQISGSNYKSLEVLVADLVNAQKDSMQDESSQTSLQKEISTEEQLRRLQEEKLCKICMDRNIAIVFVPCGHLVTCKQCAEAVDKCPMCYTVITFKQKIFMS
row,Activity,SMILES
1,Active,CN[C@@H](C)C(=O)Nc1nc2c(s1)CC[C@H]2C(=O)N[C@@H]1CCCc2ccccc21
2,inactive,CN[C@@H](C)C(=O)Nc1nc2c(s1)CC[C@@H]2C(=O)NC1CCCc2ccccc21 (mixture of isomers)
3,inactive,CN[C@@H](C)C(=O)Nc1nc2c(s1)CCC2C(=O)NC1CCCc2ccccc21 (mixture of isomers)
4,inactive,CN[C@@H](C)C(=O)Nc1nc2c(s1)CC[C@H]2C(=O)N[C@H]1CCCc2ccccc21

# Biological target: T1, E3 ubiquitin-protein ligase XIAP
# Assay: Inhibition of XIAP BIR3 domain by competitive fluorescence polarization binding assay
# How it was run: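 Competitive fluorescence polarization displacement assay using the XIAP BIR3 domain, with BV6 run in parallel as the reference compound. Binding affinity is expressed as Ki.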
row,Ki [µM],SMILES
1,5.58,CN[C@@H](C)C(=O)Nc1nc2c(s1)CC[C@H]2C(=O)N[C@@H]1CCCc2ccccc21
2,37,CN[C@@H](C)C(=O)Nc1nc2c(s1)CCC2C(=O)NC1CCCc2ccccc21 (mixture of isomers)

# Biological target: T1, E3 ubiquitin-protein ligase XIAP
# Assay: Inhibition of XIAP BIR3 domain at 100 uM by competitive fluorescence polarization binding assay
row,Activity,SMILES
1,inactive,CN[C@@H](C)C(=O)Nc1nc2c(s1)CCCCC2C(=O)NCc1ccccc1 (stereo partly drawn)
2,inactive,C[C@H](N)C(=O)Nc1nc2c(s1)CCCCC2C(=O)NCc1ccccc1 (stereo partly drawn)

# Second part, the compound before the results:
row,SMILES,Activity
1,C[C@H](N)C(=O)Nc1nc2c(s1)CCCCC2C(=O)NC(c1ccccc1)c1ccccc1 (stereo partly drawn),inactive
2,CN[C@@H](C)C(=O)Nc1nc2c(s1)CCCCC2C(=O)NC1CCCc2ccccc21 (stereo partly drawn),inactive
3,C[C@H](N)C(=O)Nc1nc2c(s1)CCCCC2C(=O)NC1CCCc2ccccc21 (stereo partly drawn),inactive
4,CN[C@@H](C)C(=O)Nc1nc2c(s1)CCCCC2C(=O)NC(c1ccccc1)c1ccccc1 (stereo partly drawn),inactive

# Biological target: T1, E3 ubiquitin-protein ligase XIAP
# Assay: Inhibition of XIAP BIR3 domain at 10 to 100 uM by competitive fluorescence polarization binding assay
row,Activity,SMILES
1,Active,C[C@H](N)C(=O)Nc1nc2c(s1)CCC2C(=O)NCc1ccccc1 (stereo partly drawn)
2,Active,C[C@H](N)C(=O)Nc1nc2c(s1)CCC2C(=O)NC1CCCc2ccccc21 (stereo partly drawn)
3,Active,CN[C@@H](C)C(=O)Nc1nc2c(s1)CCC2C(=O)NCc1ccccc1 (stereo partly drawn)
4,Active,C[C@H](N)C(=O)Nc1nc2c(s1)CCC2C(=O)NC(c1ccccc1)c1ccccc1 (stereo partly drawn)

# Continued, compound first:
row,SMILES,Activity
1,CN[C@@H](C)C(=O)Nc1nc2c(s1)CCC2C(=O)NC(c1ccccc1)c1ccccc1 (stereo partly drawn),Active
2,CN[C@@H](C)C(=O)Nc1nc2c(s1)CCC2C(=O)NC1CCCc2ccccc21 (mixture of isomers),Active
